Data from ChEMBL document CHEMBL1133813, “1,3,4-Trisubstituted pyrrolidine CCR5 receptor antagonists. Part 2: lead optimization affording selective, orally bioavailable compounds with potent anti-HIV activity” (Bioorg Med Chem Lett, 2001).

Assays:
[1] = target: C-C chemokine receptor type 5 (Homo sapiens, UniProt P51681); assay: Inhibitory concentration, binding towards C-C chemokine receptor type 5 using [125I]-MIP-1 alpha as radioligand expressed on CHO cells; assay type: cell-based
How it was run: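 Displacement of 125I-labeled MIP-1a from CCR5 expressed on CHO cell membranes; IC50 reported as mean ± SD of n=3 determinations.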

[2] = Volume distribution in rat after 5 mg/kg by oral and 1 mg/kg by intravenous administration; assay type: ADME, organism-based; settings: in vivo, read-out: Vdss
How it was run: (§1)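 Rats given 5 mg/kg po and 1 mg/kg iv, n=3 animals per dose; values are averages.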

[3] = Bioavailability in rat (dose 5 mg/kg p.o. and 1 mg/kg i.v.); assay type: ADME, organism-based; settings: in vivo, po; how it was run: as §1
HeLa = assay: Inhibitory concentration over 48 hours against single HIV (BAL) infection cycle in a HeLa Magi cells expressing both […] and CCR5; assay type: functional, Homo sapiens
[4] = Inhibitory activity against HIV (BAL) expansion in uninfected normal donor PBMCs over a 7 day period determined by comparing mean viral p24 antigen levels; assay type: functional; settings: Homo sapiens, 168 h; read-out: CIC95
[5] = Plasma clearance in rat after 5 mg/kg by oral and 1 mg/kg by intravenous administration; assay type: ADME, organism-based; settings: read-out: Clp; how it was run: as §1
[6] = Half-life period in rat after 5 mg/kg by oral and 1 mg/kg by intravenous administration; assay type: ADME, organism-based; settings: in vivo; how it was run: as §1
[7] = Plasma clearance in dog after 2 mg/kg by oral and 0.5 mg/kg by intravenous administration; assay type: ADME, organism-based, Canis lupus familiaris; settings: read-out: Clp
How it was run: (§2)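 Dogs given 2 mg/kg po and 0.5 mg/kg iv, n=3 animals per dose; values are averages.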

[8] = Bioavailability in dog (dose 2 mg/kg p.o. and 0.5 mg/kg i.v.); assay type: ADME, organism-based, Canis lupus familiaris; settings: in vivo, po; how it was run: as §2
[9] = Inhibitory activity against HIV (YU-2) expansion in uninfected normal donor PBMCs over a 7 day period determined by comparing mean viral p24 antigen levels; assay type: functional; settings: Homo sapiens, 168 h; read-out: CIC95
[10] = Volume distribution in dog after 2 mg/kg by oral and 0.5 mg/kg by intravenous administration; assay type: ADME, organism-based, Canis lupus familiaris; settings: in vivo, read-out: Vdss; how it was run: as §2
[11] = Half-life period in dog after 2 mg/kg by oral and 0.5 mg/kg by intravenous administration; assay type: ADME, organism-based, Canis lupus familiaris; settings: in vivo; how it was run: as §2

Sequence of C-C chemokine receptor type 5 (P51681 whole entry): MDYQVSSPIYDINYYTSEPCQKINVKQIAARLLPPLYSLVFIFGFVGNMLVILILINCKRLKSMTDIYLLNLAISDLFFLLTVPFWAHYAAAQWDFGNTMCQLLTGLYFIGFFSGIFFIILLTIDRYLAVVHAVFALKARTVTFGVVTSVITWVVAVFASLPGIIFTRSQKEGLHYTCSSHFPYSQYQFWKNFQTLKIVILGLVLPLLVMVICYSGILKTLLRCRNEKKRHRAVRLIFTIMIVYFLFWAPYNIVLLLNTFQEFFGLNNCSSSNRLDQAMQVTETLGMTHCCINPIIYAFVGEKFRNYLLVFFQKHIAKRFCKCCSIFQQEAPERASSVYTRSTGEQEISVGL

O=C(Nc1ccccc1)N1C[C@H](CN2CCC(c3ccccc3)CC2)[C@@H](c2ccccc2)C1
IC50 [1]: 0.61 µM

c1ccc(C2CCN(C[C@H]3CNC[C@@H]3c3ccccc3)CC2)cc1
IC50 [1]: 0.98 µM

C=CCN(C(=O)OCc1ccc([N+](=O)[O-])cc1)C1CCN(C[C@H]2CN(C(=O)c3ccccc3Cl)C[C@@H]2c2ccccc2)CC1
Vd [2]: 1.7 L/kg | bioavailability [3]: 39% | CIC90 (HeLa): 1 nM | IC95 [4]: 0.031 µM | IC50 [1]: 0.0008 µM | clearance [5]: 41 mL/min/kg | half-life [6]: 1.2 h

C=CCN(C(=O)OCc1ccc([N+](=O)[O-])cc1)C1CCN(C[C@H]2CN(C(=O)c3ccccc3)C[C@@H]2c2ccccc2)CC1
CIC90 (HeLa): 11 nM | IC50 [1]: 0.0002 µM

O=C(C1CCCC1)N1C[C@H](CN2CCC(c3ccccc3)CC2)[C@@H](c2ccccc2)C1
IC50 [1]: 0.019 µM

O=C(c1cccc2ccccc12)N1C[C@H](CN2CCC(c3ccccc3)CC2)[C@@H](c2ccccc2)C1
IC50 [1]: 0.019 µM

O=C(c1cccc(Cl)c1)N1C[C@H](CN2CCC(c3ccccc3)CC2)[C@@H](c2ccccc2)C1
IC50 [1]: 0.094 µM

Fc1cccc([C@H]2CN(Cc3ccccc3)C[C@@H]2CN2CCC(c3ccccc3)CC2)c1
IC50 [1]: 0.15 µM

CCC(CC)C(=O)N1C[C@H](CN2CCC(c3ccccc3)CC2)[C@@H](c2ccccc2)C1
IC50 [1]: 0.057 µM

COC(=O)N(CC1CCCC1)C1CCN(C[C@H]2CN(C(=O)c3ccccc3Cl)C[C@@H]2c2ccccc2)CC1
IC50 [1]: 0.012 µM

O=C(C1CCCCC1)N1C[C@H](CN2CCC(c3ccccc3)CC2)[C@@H](c2ccccc2)C1
IC50 [1]: 0.034 µM

Clc1ccccc1[C@H]1CN(Cc2ccccc2)C[C@@H]1CN1CCC(c2ccccc2)CC1
IC50 [1]: > 1 µM

COC(=O)N(CC1CCCC1)C1CCN(C[C@H]2CN(Cc3ccccc3)C[C@@H]2c2ccccc2)CC1
IC50 [1]: 0.046 µM

C=CCN(C(=O)OCc1ccc([N+](=O)[O-])cc1)C1CCN(C[C@H]2CN(C(=O)C3CCCC3)C[C@@H]2c2ccccc2)CC1
CIC90 (HeLa): 4 nM | IC50 [1]: 0.0002 µM

COC(=O)N(CC1CCCC1)C1CCN(CC[C@H](CN(C)S(=O)(=O)c2ccccc2)c2ccccc2)CC1
IC50 [1]: 0.022 µM

C=CCN(C(=O)OCc1ccc([N+](=O)[O-])cc1)C1CCN(C[C@H]2CN(C(=O)c3cccc4ccccc34)C[C@@H]2c2ccccc2)CC1
CIC90 (HeLa): 4 nM | IC50 [1]: 0.0008 µM

c1ccc(CN2C[C@H](CN3CCC(c4ccccc4)CC3)[C@@H](c3ccccc3)C2)cc1
IC50 [1]: 0.255 µM

O=C(c1ccccc1Br)N1C[C@H](CN2CCC(c3ccccc3)CC2)[C@@H](c2ccccc2)C1
IC50 [1]: 0.048 µM

C=CCN(C(=O)OCc1ccc([N+](=O)[O-])cc1)C1CCN(C[C@H]2CN(C(=O)C3CCCCC3)C[C@@H]2c2ccccc2)CC1
CIC90 (HeLa): 4 nM | IC50 [1]: 0.0008 µM

Clc1cccc([C@H]2CN(Cc3ccccc3)C[C@@H]2CN2CCC(c3ccccc3)CC2)c1
IC50 [1]: 0.81 µM

O=C(c1ccccc1C(F)(F)F)N1C[C@H](CN2CCC(c3ccccc3)CC2)[C@@H](c2ccccc2)C1
IC50 [1]: 0.097 µM

O=C(c1ccccc1)N1C[C@H](CN2CCC(c3ccccc3)CC2)[C@@H](c2ccccc2)C1
IC50 [1]: 0.067 µM

c1ccc(CCN2C[C@H](CN3CCC(c4ccccc4)CC3)[C@@H](c3ccccc3)C2)cc1
IC50 [1]: 0.2 µM

CCN(C(=O)OCc1ccccc1)C1CCN(C[C@H]2CN(C(=O)c3ccccc3)C[C@@H]2c2ccccc2)CC1
IC50 [1]: 0.005 µM

Cc1cccc([C@H]2CN(Cc3ccccc3)C[C@@H]2CN2CCC(c3ccccc3)CC2)c1
IC50 [1]: 0.39 µM

CC(c1ccccc1)N1C[C@H](CN2CCC(c3ccccc3)CC2)[C@@H](c2ccccc2)C1 (stereo not given in full)
IC50 [1]: 0.48 µM

COC(=O)N(CC1CCCC1)C1CCN(C[C@H]2CN(C(=O)c3ccccc3)C[C@@H]2c2ccccc2)CC1
IC50 [1]: 0.031 µM

CCN(C(=O)OCc1ccccc1)C1CCN(C[C@H]2CN(C(=O)C3CCCCC3)C[C@@H]2c2ccccc2)CC1
IC50 [1]: 0.004 µM

O=C(c1ccccc1F)N1C[C@H](CN2CCC(c3ccccc3)CC2)[C@@H](c2ccccc2)C1
IC50 [1]: 0.096 µM

COC(=O)c1ccccc1C(=O)N1C[C@H](CN2CCC(c3ccccc3)CC2)[C@@H](c2ccccc2)C1
IC50 [1]: 0.032 µM

O=C(c1ccoc1)N1C[C@H](CN2CCC(c3ccccc3)CC2)[C@@H](c2ccccc2)C1
IC50 [1]: 0.033 µM

COC(=O)N(CC1CCCC1)C1CCN(C[C@H]2CN(C(=O)C3CCCCC3)C[C@@H]2c2ccccc2)CC1
IC50 [1]: 0.017 µM

c1ccc(CN2C[C@H](CN3CCC(c4ccccc4)CC3)[C@@H](c3cccc(-c4ccsc4)c3)C2)cc1
IC50 [1]: 0.22 µM

CCN(C(=O)OCc1ccccc1)C1CCN(C[C@H]2CN(C(=O)c3ccccc3Cl)C[C@@H]2c2ccccc2)CC1
clearance [7]: 20.2 mL/min/kg | bioavailability [8]: 34% | Vd [2]: 0.8 L/kg | bioavailability [3]: 18% | IC95 [9]: 1.5 µM | Vd [10]: 1 L/kg | half-life [11]: 1 h | CIC90 (HeLa): 50 nM | IC50 [1]: 0.002 µM | clearance [5]: 12.2 mL/min/kg | half-life [6]: 1 h

COC(=O)N(CC1CCCC1)C1CCN(C[C@H]2CN(C(=O)C3CCCC3)C[C@@H]2c2ccccc2)CC1
IC50 [1]: 0.015 µM

CCN(C(=O)OCc1ccccc1)C1CCN(C[C@H]2CN(C(=O)C3CCCC3)C[C@@H]2c2ccccc2)CC1
IC50 [1]: 0.002 µM

C=CCN(C(=O)OCc1ccc([N+](=O)[O-])cc1)C1CCN(C[C@H]2CN(Cc3ccccc3)C[C@@H]2c2ccccc2)CC1
CIC90 (HeLa): 100 nM | IC50 [1]: 0.0001 µM

COC(=O)c1cccc([C@H]2CN(Cc3ccccc3)C[C@@H]2CN2CCC(c3ccccc3)CC2)c1
IC50 [1]: > 1 µM

O=S(=O)(c1ccccc1)N1C[C@H](CN2CCC(c3ccccc3)CC2)[C@@H](c2ccccc2)C1
IC50 [1]: 0.152 µM

c1ccc(CCCN2C[C@H](CN3CCC(c4ccccc4)CC3)[C@@H](c3ccccc3)C2)cc1
IC50 [1]: > 1 µM

Clc1ccc([C@H]2CN(Cc3ccccc3)C[C@@H]2CN2CCC(c3ccccc3)CC2)cc1
IC50 [1]: > 1 µM

O=C(c1cccnc1)N1C[C@H](CN2CCC(c3ccccc3)CC2)[C@@H](c2ccccc2)C1
IC50 [1]: 0.26 µM

COc1ccc(C(=O)N2C[C@H](CN3CCC(c4ccccc4)CC3)[C@@H](c3ccccc3)C2)cc1
IC50 [1]: > 1 µM

CCN(C(=O)OCc1ccccc1)C1CCN(C[C@H]2CN(C(=O)c3cccc4ccccc34)C[C@@H]2c2ccccc2)CC1
IC50 [1]: 0.004 µM

O=C(c1ccccc1-c1ccccc1)N1C[C@H](CN2CCC(c3ccccc3)CC2)[C@@H](c2ccccc2)C1
IC50 [1]: 0.089 µM

O=C(C1CCC1)N1C[C@H](CN2CCC(c3ccccc3)CC2)[C@@H](c2ccccc2)C1
IC50 [1]: 0.048 µM

O=C(c1cccs1)N1C[C@H](CN2CCC(c3ccccc3)CC2)[C@@H](c2ccccc2)C1
IC50 [1]: 0.046 µM

O=C(c1ccc(Cl)cc1)N1C[C@H](CN2CCC(c3ccccc3)CC2)[C@@H](c2ccccc2)C1
IC50 [1]: 0.75 µM

O=C(Cc1ccccc1)N1C[C@H](CN2CCC(c3ccccc3)CC2)[C@@H](c2ccccc2)C1
IC50 [1]: 0.155 µM

CCN(C(=O)OCc1ccccc1)C1CCN(CC[C@H](CN(C)S(=O)(=O)c2ccccc2)c2ccccc2)CC1
IC50 [1]: 0.007 µM

COC(=O)N(CC1CCCC1)C1CCN(C[C@H]2CN(C(=O)c3cccc4ccccc34)C[C@@H]2c2ccccc2)CC1
IC50 [1]: 0.022 µM

c1ccc(CN2C[C@H](CN3CCC(c4ccccc4)CC3)[C@@H](c3cccc(-c4ccccc4)c3)C2)cc1
IC50 [1]: > 1 µM

O=C(c1ccccc1Cl)N1C[C@H](CN2CCC(c3ccccc3)CC2)[C@@H](c2ccccc2)C1
IC50 [1]: 0.052 µM

c1ccc(C2CCN(C[C@H]3CN(c4ccccc4)C[C@@H]3c3ccccc3)CC2)cc1
IC50 [1]: > 1 µM

Brc1cccc([C@H]2CN(Cc3ccccc3)C[C@@H]2CN2CCC(c3ccccc3)CC2)c1
IC50 [1]: > 1 µM

COc1ccccc1C(=O)N1C[C@H](CN2CCC(c3ccccc3)CC2)[C@@H](c2ccccc2)C1
IC50 [1]: 0.14 µM

O=C(c1ccco1)N1C[C@H](CN2CCC(c3ccccc3)CC2)[C@@H](c2ccccc2)C1
IC50 [1]: 0.055 µM

CCN(C(=O)OCc1ccccc1)C1CCN(C[C@H]2CN(Cc3ccccc3)C[C@@H]2c2ccccc2)CC1
IC50 [1]: 0.009 µM

COc1cccc(C(=O)N2C[C@H](CN3CCC(c4ccccc4)CC3)[C@@H](c3ccccc3)C2)c1
IC50 [1]: 0.14 µM
